Bioassay records: PubChem, several laboratories
Arrestin-AP2 inh: human beta-arrestin and AP2 interaction inhibition. FITC-arrestin peptide / GST-AP2 beads, flow cytometry; AP2 beta2 appendage carries R879A mutation. inhibition, % at 10 µM. AID 504490. hit rate 0.31% among 340,000;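 active means inhibition above a set limit, near 3 SD of compounds lacking own fluorescence, cut at about 54% in these data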;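 further: plate controls were DMSO wells for no effect and 5 µM unlabelled arrestin peptide for full effect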
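System: GST-AP2 R879A bound to glutathione beads, E. coli-expressed. Also added: 50 nM FITC-arrestin peptide. Schedule: compound with beads 12 min RT, then probe 1 h RT. Signal: bead flow cytometry, FITC channel. Read-out basis: percent response.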
Hep lipid drop: hepatic lipid droplet formation modulation; AML12 mouse hepatocytes, oleate lipid droplets, BODIPY imaging; inhibition, % at 6.5 µM; hit rate 0.4% among 240,000;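 active means lipid droplet intensity inhibited by at least 50%, with more than 500 cells counted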
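System: AML12 hepatocytes (mouse). Probe or stimulus: oleic acid at 100 µM to induce lipid droplet formation. Times: overnight treatment with compound plus oleate. Detection: Image-based BODIPY and DAPI two-channel analysis. Evaluation: percent inhibition of filter-corrected integrated lipid droplet intensity per well.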
GRK2 inh: inhibitors of human GRK2 displacing RNA aptamer. P25098. bead flow cytometry, FAM-aptamer displacement from GRK2. inhibition of aptamer binding, % at 10 µM. hit rate 0.59% among 330,000;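 active means inhibition of aptamer binding above 40%, roughly 3 SD of noise, on plates passing a quality check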;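 further: median bead fluorescence of bound FAM aptamer so fluorescent compounds give negative values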
B2AR ag: agonists of human beta-2 adrenergic receptor inducing internalization | P07550 | Am2.2-beta2AR cells, FAP receptor internalization, flow cytometry | response, % (no concentration beside the values) | hit rate 0.43% among 340,000 | AID 504454;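 active means response above a set limit, near 3 SD of response in nonfluorescent compounds, cut at about 42% in these data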
Target sequence (P07550 whole entry, looked up): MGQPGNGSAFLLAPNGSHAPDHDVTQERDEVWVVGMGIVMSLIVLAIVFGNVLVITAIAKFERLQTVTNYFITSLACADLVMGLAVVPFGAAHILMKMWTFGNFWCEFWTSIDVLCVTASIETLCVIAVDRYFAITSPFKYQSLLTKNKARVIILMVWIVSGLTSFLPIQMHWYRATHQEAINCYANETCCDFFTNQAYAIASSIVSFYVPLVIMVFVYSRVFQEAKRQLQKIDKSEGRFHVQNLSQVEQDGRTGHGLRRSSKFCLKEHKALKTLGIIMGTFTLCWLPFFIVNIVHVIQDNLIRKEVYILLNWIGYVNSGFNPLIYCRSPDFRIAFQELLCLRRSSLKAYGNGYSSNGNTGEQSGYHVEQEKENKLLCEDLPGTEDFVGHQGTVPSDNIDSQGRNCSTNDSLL
H9c2 TAG inh: reduces triacylglycerol accumulation in H9c2 cells; Nile Red lipid (TAG) fluorescence; cells loaded with 200 µM oleic acid; inhibition, % at 12.5 µM; hit rate 0.66% among 230,000;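 active means pattern-corrected inhibition of lipid staining of at least 50% with the nuclear-stain viability signal not falling by more than 50%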;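 further: 0% = DMSO wells and 100% = triacsin C control wells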
NTR1 agonist: NTR1 (human) agonism. P30989. NTR1-U2OS beta-arrestin-GFP spot imaging, agonist mode. activation, % at 20 µM. hit rate 0.17% among 330,000. AID 493036;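 active means activation at or above 40% of the spot to cytoplasm intensity ratio, with at least 20 cells analyzed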;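 further: 0% = DMSO without peptide and 100% = 100 nM NTR1 peptide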
Hep lipid conf: confirmation of inhibitors of hepatic lipid droplet formation. hit rate 65% among 870. AID 463183. AML12 mouse hepatocytes, BODIPY lipid droplet imaging; droplets induced with 100 µM oleic acid. shares compounds with Hep lipid drop. inhibition, % at 5.2 µM;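 active means inhibition of lipid droplet metric at least 50%, with more than 300 cells in each of four replicates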;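 further: plate controls were DMSO with oleic acid for no effect and 5 µM Triacsin-C for full effect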
AML12 tox img: toxic to AML12 mouse hepatocytes in counter-screen. shares compounds with Hep lipid drop. DAPI nuclear morphology cytotoxicity imaging; stronger effect = higher value; cells fed 100 µM oleate overnight. z-score at 5 µM. hit rate 3% among 870. AID 463200; in the data active means z-score above about 6.3;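 further: compound exposure lasted overnight at 37 °C before fixation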
AML12 tox conf: AML12 hepatocyte cytotoxicity, confirmed | cytotoxicity, % at 50 µM | 530 tested, under 10 active | AID 463219 | shares compounds with Hep lipid drop | AML12 mouse hepatocyte viability, ATP luminescence; cells loaded with 100 µM oleic acid;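 active means cytotoxicity above 50% in each of four replicates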;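 further: compound exposure lasted overnight at 37 °C before the ATP read; 0% = DMSO-treated cells and 100% = wells with no cells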
Starred values were filed as active, the others as inactive; i = inactive; . = no result given. This is a sample that favours compounds with a hit; in the whole collection about 2% have one here.

SMILES | Arrestin-AP2 inh | Hep lipid drop | GRK2 inh | B2AR ag | H9c2 TAG inh | NTR1 agonist | Hep lipid conf | AML12 tox img | AML12 tox conf
Cc1ccccc1N(C(=O)c1csnn1)C(C(=O)NC1CCCC1)c1ccncc1 (configuration not stated) | 22 | -8 | 0 | -4 | . | -1 | . | . | .
CCCN(CCC)c1ccc(CC(=O)NC(C)Cc2ccccc2)cc1 (configuration not stated) | 7 | 101* | 0 | 4 | . | 0 | 109* | -0.95 | 3
CN(C)c1ccc(NC2=C([N+](=O)[O-])CS(=O)(=O)C2)cc1 | 22 | 84* | 2 | 9 | . | 0 | 15 | -0.0095 | .
CCOc1cc2c(cc1OCC)C(c1ccccc1)N(c1ccccc1)C(=O)C2 (configuration not stated) | -6 | 89* | 0 | -30 | . | 1 | 107* | -0.33 | 3
O=C1CSC(c2cn(-c3ccccc3)nc2-c2ccccc2)N1Cc1ccco1 (configuration not stated) | 9 | 61* | 2 | 0 | 18 | 8 | 87* | -1.1 | -21
O=C(COC(=O)COc1ccc(Cl)cc1)Nc1ncc(Br)s1 | 4 | . | . | -5 | -6 | -1 | . | . | .
COc1ccc(CCNS(=O)(=O)c2ccc3c(c2)CC(C)N3C(=O)C2CC2)cc1OC (configuration not stated) | . | . | . | . | 17 | . | . | . | .
C[C@]12CCC[C@H](O1)[C@H]([C@@H](O)c1ccccc1)O2 | 2 | . | 0 | -3 | -8 | 1 | . | . | .
COc1ccc(CNC(=O)CN(CC2CCCO2)C(=O)CNS(=O)(=O)c2ccccc2)cc1 (configuration not stated) | -1 | . | 4 | 20 | -11 | -1 | . | . | .
COC(=O)[C@H](Cc1c[nH]c2ccccc12)NC(=O)CCCc1c[nH]c2ccccc12 | 4 | 60* | 6 | 5 | . | 0 | 56 | -0.63 | 20
COc1ccc(C(=O)O/N=C(\N)c2ccccn2)cc1 | -3 | 66* | 2 | -3 | . | 0 | 20 | -0.24 | .
C/C(=N\NC(=O)c1nnn(-c2nonc2N)c1CN(C)c1ccccc1)c1cccs1 | 1 | -1 | 2 | -4 | . | 2 | . | . | .
Cc1ccc(S(=O)(=O)N2CCCCC2)cc1C(=O)NCCc1ccccc1 | -1 | -14 | 0 | 1 | -7 | 0 | . | . | .
CCn1cc(CCCC(=O)NCc2ccccc2OC)c2ccccc21 | -16 | 88* | 2 | -4 | . | 0 | 100* | -0.56 | 15
CCCSC(=O)N(CC)CC(=O)Nc1c(CC)cccc1CC | 12 | 64* | 0 | 2 | 43 | -1 | 90* | -0.2 | 16
COC(=O)[C@@H]1C[C@@]2(O)[C@H](O)[C@H](O)[C@H](O)C[C@H]2N1Cc1cc(F)ccc1F | 28 | 50* | 0 | 19 | 6 | -4 | 19 | -0.47 | .
CCc1nc2ccc(C(=O)Nc3ccc(OC)c(OC)c3)cn2c1N(C)Cc1cccs1 | . | . | . | . | 9 | . | . | . | .
CCC(=O)NC(c1cc(Cl)c2cccnc2c1O)C(C)C (configuration not stated) | -4 | . | 0 | 6 | 38 | 2 | . | . | .
CCn1c2ccccc2c2cc(NC(=O)c3cccc(OC)c3)ccc21 | 3 | 12 | 0 | 11 | . | 8 | . | . | .
O=C(Cn1c(=O)oc2ccccc21)Nc1ccc(F)cc1 | 0 | 3 | 0 | -5 | 7 | 1 | . | . | .
COc1ccc(/C=C(\NC(=O)c2cccs2)C(=O)Nc2cccc3ccccc23)cc1OC | -3 | 84* | 1 | 3 | . | 4 | 102* | 0.16 | 8
N=c1c(C(=O)NCCN2CCOCC2)cc2c(=O)n3ccccc3nc2n1CCCN1CCOCC1 | 19 | 52* | 0 | -3 | . | -1 | 16 | -0.46 | .
CC(C)C(C)NC(=O)COC(=O)C1CCN(S(=O)(=O)c2ccc3c(c2)OCCO3)CC1 (configuration not stated) | -24 | . | 0 | -2 | -9 | -2 | . | . | .
CC(C)OC(=O)CNc1n[nH]c(=S)[nH]c1=O | 31 | -44 | . | 4 | -5 | . | . | . | .
Cc1ccc(CN2CCN(c3ccccc3)CC2)o1 | 8 | 75* | 8 | -1 | 5 | 2 | 39 | -0.22 | .
SMILES | Arrestin-AP2 inh | Hep lipid drop | GRK2 inh | B2AR ag | H9c2 TAG inh | NTR1 agonist | Hep lipid conf | AML12 tox img | AML12 tox conf
CC1Cc2ccccc2N1S(=O)(=O)c1cccc(C(=O)N2CCCCC2)c1 (configuration not stated) | 3 | . | . | -1 | -43 | 1 | . | . | .
CC(=O)N1C[C@H]2CON(C)[C@H]2C[C@H]1c1cccc(N2CCOCC2)c1 | . | . | . | . | 35 | . | . | . | .
COc1ccc(N2CCN(C(=O)c3cc(C)on3)CC2)cc1 | -1 | 56* | 1 | 2 | -5 | 1 | -10 | -0.44 | .
COc1ccc(C(=O)OC(C)C(=O)NC(C)CCc2ccccc2)cc1[N+](=O)[O-] (configuration not stated) | 31 | 68* | 0 | -9 | . | -1 | 109* | 0.035 | 2
O=[N+]([O-])c1cc2c(c(CSc3nnc(Nc4ccccc4)s3)c1)OCOC2 | 49 | 64* | 0 | -9 | 39 | 11 | 93* | -1.6 | 9
COc1ccc(OC)c(NC(=O)CCCNC(=O)c2ccc(Cl)cc2)c1 | 3 | 58* | 0 | 1 | . | -1 | 73* | -0.56 | 15
COc1ccc(N(Cc2cc(=O)[nH]c3ccccc23)C(C)=O)cc1 | 13 | 75* | 2 | 6 | . | 0 | 0 | 0.31 | .
COc1cc(/C=N/Nc2nc(N3CCCC3)nc(N3CCCC3)n2)ccc1O | 13 | 22 | 0 | 10 | . | 2 | . | . | .
Cc1cccc(-n2ncc3c(NCc4cccnc4)ncnc32)c1 | 11 | -11 | 1 | 4 | -13 | 0 | . | . | .
Cc1ccc(NC(=O)CCCc2c[nH]c3ccccc23)nc1 | 1 | 83* | 0 | 4 | -11 | 0 | -3 | 0.54 | .
CC(CNC(=O)c1ccc(OC2CCN(Cc3ccccn3)CC2)cc1)Oc1cccnc1 (configuration not stated) | 18 | 21 | 0 | -17 | -6 | 0 | . | . | .
CC(C)n1nc(C(=O)Oc2cc(Cl)ccc2Cl)c2ccccc2c1=O | -5 | -16 | 0 | 2 | . | -1 | . | . | .
